GASC-1 inh – inhibitors of GASC-1 histone demethylase, primary screen, biochemical, fluorescence, DELFIA europium | Lysine-specific demethylase 4C (Homo sapiens), Q9H3R0 | GST-JMJD2C(1-420) H3K9me3 demethylation | inhibition, % at 2.35 µM | hit rate 0.069% among 330,000;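 active = more than half of a compound's replicate wells show inhibition beyond 50%, single wells judged on their own value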;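 note: signal counts dimethyl H3K9 product captured on neutravidin plate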
VLA-4 inh – inhibition in human VLA-4 binding assay, primary screen, VLA-4 allosteric modulator project, MLPCN library, flow cytometry, VLA-4 expressing cells. Integrin alpha-4 (Homo sapiens), P13612. ligand binding flow cytometry. inhibition, % (about 7 µM as worked out from the volumes in the protocol). hit rate 0.2% among 330,000; in the data active = inhibition above about 50%
procasp7 counter – procaspase-7 activators, primary screen, counter-screen for procaspase-3 activator project, biochemical, absorbance, HTS, human; recombinant procaspase-7, Ac-DEVD-pNA absorbance 405 nm; D23A/D198A/D206A triple mutant, cannot self-cleave; scale: DMSO 0, 5 µM enzyme 100; activation, % at 8.5 µM; Caspase-7 (Homo sapiens), P55210; AID 463210, 2010; hit rate 0.093% among 330,000;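 active = percent activation above the screen-wide mean plus 3 SD, cut at about 25% in these data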
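Test system: Procaspase-7 triple mutant (PC-7 D3A). Also added: Ac-DEVD-pNA substrate, 400 µM as added. Schedule: 1 h enzyme–compound preincubation and 2 h substrate reaction, both 25 °C. Signal: p-Nitroaniline absorbance at 405 nm, read at 0 and 120 min. Control set: low DMSO alone, high DMSO plus 5 µM PC-7.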
Hep lipid drop – inhibitors of hepatocyte lipid droplet formation, primary screen, imaging, high-throughput imaging, BODIPY stain | hit rate 0.4% among 240,000 | inhibition, % at 6.5 µM | AML12 mouse hepatocytes, oleate lipid droplets | AID 1656, 2009;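 active = lipid droplet intensity inhibited by at least 50%, with more than 500 cells counted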
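Technique: fluorescence imaging, 20x objective, two fields per well / Assay system: AML12 hepatocytes (mouse) / Measure: % inhibition of lipid droplet signal / Doses: 6.5 µM single-point dosing / Incubation: overnight exposure / Reagent: 100 µM oleic acid challenge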
proCasp3 act – activators of human procaspase-3 D3A mutant, primary screen, biochemical, absorbance, PC-3 D3A mutant, single concentration; Caspase-3 (Homo sapiens), P42574; recombinant procaspase-3 D3A, Ac-DEVD-pNA absorbance 405 nm; activation, % at 8.5 µM; hit rate 0.11% among 330,000; AID 463141, 2010;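 active = activation above the mean of all tested compounds plus 3 SD, cut at about 21% in these data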
Target sequence (P42574 whole entry D9A/D28A/D175A): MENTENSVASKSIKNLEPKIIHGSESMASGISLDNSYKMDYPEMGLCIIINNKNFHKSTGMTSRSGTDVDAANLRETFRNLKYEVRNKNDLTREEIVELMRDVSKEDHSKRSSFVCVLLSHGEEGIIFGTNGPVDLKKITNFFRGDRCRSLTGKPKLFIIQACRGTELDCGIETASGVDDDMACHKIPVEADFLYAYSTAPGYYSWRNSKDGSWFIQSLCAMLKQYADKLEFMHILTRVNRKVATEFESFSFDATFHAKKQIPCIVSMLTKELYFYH
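Assay system: Autoprocessing-dead procaspase-3 D3A mutant enzyme; also added: Ac-DEVD-pNA; doses: one concentration, 8.5 µM nominal, 0.8% DMSO; times: 1 h compound preincubation, 2 h substrate hydrolysis at 25 °C; technique: 405 nm absorbance of p-nitroaniline, reads at 0 and 120 min; measure: % activation between DMSO and enzyme-spiked controls; repeats: single replicate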
GRK2 inh – compounds blocking aptamer binding on GRK2 – biochemical, human GRK2, bead flow cytometry, HTS, primary screen. AID 488847, 2010. inhibition of aptamer binding, % at 10 µM. FAM-aptamer displacement from GRK2. Beta-adrenergic receptor kinase 1 (Homo sapiens), P25098. hit rate 0.59% among 330,000;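 active = inhibition of aptamer binding above 40%, roughly 3 SD of noise, on plates passing a quality check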;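 note: median bead fluorescence of bound FAM aptamer so fluorescent compounds give negative values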
Lipid drop inh – hepatocyte lipid droplet accumulation inhibitors, confirmation, imaging, AML12 mouse hepatocytes, single concentration, high-content. hit rate 65% among 870. inhibition, % at 5.2 µM. shares compounds with Hep lipid drop. AID 463183, 2010. BODIPY lipid droplet imaging; droplets induced with 100 µM oleic acid;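 active = inhibition of lipid droplet metric at least 50%, with more than 300 cells in each of four replicates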
AML12 tox img – AML12 hepatocyte cytotoxicity, counter-screen for hepatic lipid droplet formation project, imaging, DAPI nuclear morphology imaging. shares compounds with Hep lipid drop. AML12 mouse hepatocytes; stronger effect = higher value; cells fed 100 µM oleate overnight. z-score at 5 µM. hit rate 3% among 870. AID 463200, 2010; in the data active = z-score above about 6.3;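 note: compound exposure lasted overnight at 37 °C before fixation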
AML12 tox ATP – AML12 hepatocyte cytotoxicity, confirmation, cytotoxicity control for hepatic lipid droplet formation project, cell-based, single concentration; AML12 mouse hepatocyte viability, ATP luminescence; cells loaded with 100 µM oleic acid; shares compounds with Hep lipid drop; AID 463219, 2010; cytotoxicity, % at 50 µM; 530 tested, under 10 active;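 active = cytotoxicity above 50% in each of four replicates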;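 note: compound exposure lasted overnight at 37 °C before the ATP read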
Hits are given with their value; - = inactive; ? = inconclusive; . = no result shown. Sampled rows, rich in hits. Any-hit rate of the full collection: about 1.3%.

SMILES	GASC-1 inh	VLA-4 inh	procasp7 counter	Hep lipid drop	proCasp3 act	GRK2 inh	Lipid drop inh	AML12 tox img	AML12 tox ATP
CCOc1ccc2nc(SCC(=O)Nc3ccc4c(c3)OCCO4)[nH]c2c1	-	-	-	-	-	-	.	.	.
COc1ccc(/C=N/N=C2\SCC(=O)N2c2c(C)n(C)n(-c3ccccc3)c2=O)cc1OC	-	-	-	62	-	-	-	-	.
CC(C)C(C)NC(=O)CSc1nc2scc(-c3ccco3)c2c(=O)n1-c1ccccc1 (stereo unspecified)	-	-	-	60	-	-	-	-	.
COc1ccc(C(=O)OCC(=O)NC(C)CCc2ccccc2)cc1 (stereo unspecified)	-	-	-	-	-	-	.	.	.
COC(=O)COc1cccc(NC(=O)c2ccc(Cl)cc2)c1	-	-	-	51	-	-	-	-	.
CC12CCC(C(=O)NNc3ccccc3)(C(=O)C1=O)C2(C)C (stereo unspecified)	-	-	-	-	-	-	.	.	.
COc1ccc2nc(N=Nc3c(O)ccc4ccccc34)sc2c1	.	.	.	50.4	.	.	-	-	.
COc1ccccc1-c1sc2ccccc2c1-c1ccc2c(c1)OCCO2	-	-	-	.	-	-	.	.	.
Oc1[nH]c2ccccc2c1N=Nc1nc(Nc2ccccc2)nc(N2CCOCC2)n1	-	-	-	60	-	-	-	20	.
O=C(CNC(=O)c1cccc(F)c1)N/N=C/c1cccnc1	-	-	-	-	-	-	.	.	.
CC(C)c1cc(C(=O)N2CCCC(CCC(=O)NCc3ccccc3F)C2)n(C)n1 (stereo unspecified)	-	-	-	51	-	-	-	-	.
COc1ccc(S(=O)(=O)N2CCCCCC2)cc1C(=O)N(C)CCOc1ccccc1	-	-	-	.	-	-	.	.	.
COc1cccc(OCC(Cn2c(C)nc3ccccc32)OC(C)=O)c1 (stereo unspecified)	-	-	-	-	-	-	.	.	.
CCOc1ccc(NC(=O)CCSc2nc3c(c(CC)c2C#N)C(=O)CC(C)(C)C3)cc1	-	-	-	55	-	-	86	-	-
O=C(COC(=O)COc1ccc(Cl)cc1Cl)Nc1cccnc1Cl	-	-	-	50.2	-	-	-	-	.
Cc1ccc(CNC(=O)CCCc2c[nH]c3ccccc23)cc1	-	-	-	71	-	-	74	-	-
CCCCOc1ccc(/C=C/C(=O)OCC(=O)c2c(N)n(C)c(=O)n(C)c2=O)cc1OCC	-	-	-	52	-	-	67	-	-
Cc1ccc2nc(-c3cccs3)oc(=O)c2c1	-	-	-	-	-	-	.	.	.
CCCCc1ccc(NC(=O)CSc2nc3ncccc3[nH]2)cc1	-	-	-	51.9	-	-	91.5	-	-
CCCc1cc(N2CCCC2)n2nc(C)c(-c3ccccc3)c2n1	-	-	-	60	-	-	99	-	-
COc1ccc(-c2ccc3c(c2)c(-c2cccs2)c(-c2cc(OC)cc(OC)c2)n3C)cc1	-	-	-	.	-	-	.	.	.
CC(=O)O[C@H]1C[C@@]2(O)[C@@H](OC(=O)c3ccccc3)C3[C@@](C)([C@@H](O)C[C@H]4OC[C@@]34OC(C)=O)[C@@H](O)[C@H](OC(C)=O)C(=C1C)C2(C)C (stereo partly specified)	?	-	-	-	-	-	.	.	.

Screening data as filed in PubChem BioAssay.
